Compound activity (PubChem)
HDAC3 inh – inhibitors of human histone deacetylase 3. AID 2718. O15379. hit rate 0.15% among 320,000. inhibition, % at 8.3 µM. recombinant HDAC3, fluorogenic peptide/trypsin coupled, fluorescence; in the data active = inhibition above about 26%, passing the limit was not always enough; inconclusive = no clear call, values can overlap the other calls
Target sequence (O15379 whole entry, looked up): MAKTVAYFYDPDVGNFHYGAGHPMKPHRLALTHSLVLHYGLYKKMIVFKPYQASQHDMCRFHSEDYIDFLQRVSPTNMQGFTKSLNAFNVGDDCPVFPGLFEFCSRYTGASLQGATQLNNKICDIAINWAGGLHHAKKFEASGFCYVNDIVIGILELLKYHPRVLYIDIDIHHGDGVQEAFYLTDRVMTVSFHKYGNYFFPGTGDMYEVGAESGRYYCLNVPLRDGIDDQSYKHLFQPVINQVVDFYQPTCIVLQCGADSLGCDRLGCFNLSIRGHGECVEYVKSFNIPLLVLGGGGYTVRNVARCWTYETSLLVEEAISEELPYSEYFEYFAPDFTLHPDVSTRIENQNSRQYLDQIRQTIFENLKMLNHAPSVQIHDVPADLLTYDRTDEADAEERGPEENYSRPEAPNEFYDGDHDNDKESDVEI
PolyA inh – blocks polyadenylation in yeast reporter cells; S. cerevisiae SKY197-pL101 polyadenylation reporter, beta-gal luminescence; efflux-impaired pdr1/pdr3 knockout yeast; score 100 = 6 SD above DMSO; activity score, % at 12 µM; hit rate 0.02% among 300,000; AID 1875;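 active = lowest replicate activity score at least 50, where 100 means six control SD above control mean; inconclusive = lowest score under 50 but half or more replicates reach 50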;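 also: yeast exposed to compound for 9 h at 30 °C; higher score means more reporter readthrough which indicates perturbed polyadenylation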
T cruzi inh – blocks replication of Trypanosoma cruzi; T. cruzi beta-gal in NIH3T3, luminescence, 90 h; inhibition, % (test concentration not listed); hit rate 1.4% among 300,000; AID 1885;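 active = mean inhibition across valid replicates above about 55%, limit read from the data; inconclusive = mean below that limit but half or more replicates reach it; inactive = mean below it, under half of replicates reach it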;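 also: signal also drops with host cell toxicity which is not excluded here; 0% = plate median of DMSO wells and 100% = zero luminescence signal; higher percent means less beta-gal luminescence so fewer parasites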
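Assay system: NIH/3T3 fibroblasts plus reporter T. cruzi. Amount: NIH/3T3 cells, 5,000 per well. Buffer or medium: DMEM, 2% fetal bovine serum. Doses: compound pinned at 50 nL/well, DMSO. Schedule: ≥90 h infection period, 3 h prior cell attachment. Signal: luminescent β-galactosidase signal after 60 min lysis. Read-out: parasite load inhibition, %.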
Efflux pump inh – antifungal efflux pump inhibition, Nile Red retention; S. cerevisiae Candida pump triplex; inhibition, % at 10 µM; hit rate 0.44% among 330,000; AID 485275;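 active = plate passing quality check with inhibition over a set limit, or well fluorescence over plate mean plus 4 SD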;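 also: Nile Red retained in pooled yeast measured as flow cytometry median fluorescence; 0% = buffer negative control and 100% = Enniatin B positive control; higher means more Nile Red kept so more efflux inhibition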
AI-2 QS modul – modulators of Vibrio harveyi AI-2 quorum sensing system. AID 2094. activity change, % at 7.5 µM. Vibrio harveyi JMH597 AI-2 luminescence/OD600 ratio, 9 h; active compounds read low; strain lacks LuxN and CqsS sensors; 0 = neutral-control median. hit rate 0.4% among 300,000; in the data active = activity change below about -75%, passing the limit was not always enough; inconclusive = no clear call, values can overlap the other calls;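 also: luminescence divided by OD600 gain over 9 h not by final OD600 alone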
An asterisk follows results filed as active; u = inconclusive; x = not tested or not shown. Compounds with a hit are over-represented: about 2.2% of the library has one in this group of screens.

SMILES	HDAC3 inh	PolyA inh	T cruzi inh	Efflux pump inh	AI-2 QS modul
CC(C)CCN1CCNC(=O)C1CC(=O)N(C)CCCN1CCOCC1 (configuration not stated)	-10	9	-6	1	17
O=S(=O)(c1ccc2c(c1)C(=NO)c1cc(S(=O)(=O)N3CCCCC3)ccc1-2)N1CCCCC1	-5	-4	77*	0	3
CCc1c(-c2ccccc2)nc2sc3c(c2c1N)CCCC3	10	0	55*	0	x
CCOc1ccccc1OCC(=O)NN1Cc2ccccc2C1=N	5	-4	-13	0	13
Cn1c(-c2c(N)n(C3CCCC3)c3nc4ccccc4nc23)nc2ccccc21	16	-11	73*	0	47
CC(C)CCOC(=O)C[N+](C)(C)CCOC1CC2CCC1(C)C2(C)C (configuration not stated)	-1	-11	61*	0	33
O=C(Nc1ccc(F)cc1)c1cccnn1	6	6	6	0	15
O=C(Oc1ccc(Oc2ccccc2)cc1)N1CCC(O)CC1	-1	-4	-6	0	23
Cc1nc(-c2ccc3c(c2)OCCCO3)cs1	41*	8	7	0	27
CC(C)(C)c1ccc(C(=O)NCc2ccc(Cl)cc2)cc1	-1	-7	24	0	35
CCc1cc(CNC(=O)c2ccc(OC3CCN(C(C)=O)CC3)c(OC)c2)on1	-1	11	-21	0	10
O=c1c2c3c(sc2n(CCN2CCCC2)c(=O)n1Cc1ccco1)CCCCC3	5	-3	57*	0	10
CC(C)Oc1ccc(C(=O)NCCCNC(=O)c2ccccn2)cc1	-5	-10	5	0	23
Cc1nc2ccc(C(=O)NCc3ccc4c(c3)OCO4)cc2s1	-3	112*	-9	1	-5
O=C(CCc1nnc(CCCc2ccccc2)o1)NCC(F)(F)F	-6	-12	-4	0	16
Oc1c(C=Nc2cccc3cccnc23)sc2ccccc12	-1	-88	55*	0	4
CNC(=O)c1nnsc1S(=O)(=O)c1ccc(Cl)cc1	x	-23	60*	x	-95*
CC(=O)Nc1ccc(NC(=O)Cc2sc(-c3cccnc3)nc2-c2ccc(C)cc2)cc1	6	-3	70*	0	17
Cc1nnc(-c2cccc(Br)c2)c2cn(-c3ccccc3)nc12	-3	-47	36	0	27
O=c1[nH]cc(C(F)(F)F)cc1NS(=O)(=O)c1ccccc1[N+](=O)[O-]	5	2	-4	0	24
Clc1ccc(Cn2ncc3c(NCc4ccccc4)ncnc32)c(Cl)c1	13	-31	8	5.5*	1
COc1ccc(-c2sc(Nc3ccccc3)n[n+]2-c2ccc(F)cc2)cc1Br	-2	8	-2	0	21
COc1ccc2nc(C)cc(N/N=C/c3cccc(OC)c3O)c2c1	2	5	18	0	12
O=c1cc(C(Cl)(Cl)Cl)oc2c1ccc1ccccc12	2	-24	69*	0	19
CCCn1c2c(c(=N)c3c1CCC3)CCCC2	0	-2	53	0	12
SMILES	HDAC3 inh	PolyA inh	T cruzi inh	Efflux pump inh	AI-2 QS modul
COc1ccc([C@@H]2CC=C(C(=O)O)[C@H](c3ccccc3F)N2S(=O)(=O)c2ccccc2C)cc1	7	x	x	0	x
CCOC(=O)c1sc(NC(=O)C(C)Sc2nnc(N)s2)nc1C (configuration not stated)	-2	4	5	0	32
CCCCCCSc1ccc([C@@H]2[C@H]3C(=O)N(C)C(=O)[C@H]3[C@]3(C(=O)OC)CCCCN23)cc1OC	5	x	x	0	x
COc1cc2c(cc1NC(=O)Nc1ccc(C)cc1)oc1ccccc12	-5	5	15	0	25
CCOC(=O)CN1C(=O)CN(c2ccc(C)cc2)C1=O	x	-12	8	0	24
COc1ccc(OC)c2sc(N(CCCN(C)C)C(=O)CCS(=O)(=O)c3ccccc3)nc12	0	5	59*	0	5
CCN(CC)CCCN(C(=O)c1ccco1)c1nc(-c2ccc(C)cc2)cs1	2	-3	33	0	9
Clc1ccccc1N1CCN(Cc2c[nH]c3ccccc23)CC1	2	7	74*	0	-3
CC(=O)C1=C(C)Nc2ncnn2C1c1ccc(Br)cc1 (configuration not stated)	1	-10	26	0	13
COc1cccc(N2CCN(c3nc(C)cc(C)c3C#N)CC2)c1	9	-9	4	0	9
Cc1ccc(-n2nc3c(=O)n(CC(=O)NCc4ccccn4)nc(C)c3c2C)cc1	-8	-3	8	0	23
Cc1ccc(C2CC(c3cccs3)=NN2C(=O)CSc2nc(=O)n3ccc(C)cc3n2)cc1 (configuration not stated)	x	-2	60*	0	27
O=c1c2ccccc2c(C=Nc2ccc(Cl)cn2)c(O)n1-c1cc(Cl)ccc1N1CCOCC1	-1	u	-5	0.4*	42
O=C(Nc1cc(S(=O)(=O)N2CCCCC2)ccc1Oc1ccccc1)C1=COCCO1	-2	9	31	0	18
COc1ccccc1-c1noc2ncnc(Nc3cccc(C)c3C)c12	u	0	-21	0	17
O=C(Nc1nccs1)C1CC(=O)N(CCc2ccc(F)cc2)C1 (configuration not stated)	-4	-7	8	0	18
Nc1c(S(=O)(=O)c2cccc(Cl)c2)c2nc3ccccc3nc2n1/N=C/c1ccc(O)c(O)c1	8	6	62*	0	13
O=C(COC(=O)c1cccs1)NCCN1C(=O)CSC1=O	-4	0	-1	0	8
Cc1cc(C)cc(NC(=O)NCc2c(-c3ccccc3)noc2C)c1	-8	6	-11	0	15
c1cc2c(cc1C1CCCCC1)c1c3n2CCN=C3CCC1	9	-10	71*	0	34
N=C1S/C(=C\c2ccco2)C(=O)N1c1nccs1	3	5	56*	0	45
O=C(Nc1ccn(Cc2c(F)c(F)cc(F)c2F)n1)c1ccc(COc2ccccc2Cl)cc1	9	-1	63*	0	7
CCOc1ccc(OCC)c(NC(=O)C2CCN(S(=O)(=O)c3cccnc3)CC2)c1	2	-14	6	0	6
COc1ccc(C(=O)N/N=C/c2sc3ccccc3c2O)cc1	10	-16	12	0	-92*
O=C1OC(c2ccccc2)=N/C1=C\C=C\c1ccco1	41*	-3	-1	0	-6
